# Measurements reported in publication PMC3483416 (Archives of biochemistry and biophysics, 2012).
# Like-named read-outs stand apart in the source and are kept apart here.
# Assays:
# ITC: binding = experiment: ITC: binding
# In short: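 25 × 10 μl injections of 50 μM full-length BclXL into a cell of 2 mM TOCL/DHPC bicelles (1:4 molar ratio, stirred 2 h at 37 °C in buffer). 25 °C; 50 mM buffer (acetate pH 4 to CAPS pH 10) with 100 mM NaCl, 1 mM EDTA and 5 mM β-mercaptoethanol. Buffer-titration heats subtracted. Kd and ΔH from a one-site fit; TΔS = ΔH − ΔG. ≥3 repeats.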
# [1] = Analytical light scattering; type: physicochemical; conditions: for Mw (weighted-average molar mass): Superdex 200, 10°C; for P (population of species): integration of elution peak
# In short: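 Full-length His-tagged human BclXL, 50 μM starting concentration, run on Superdex 200 SEC at 1 ml/min and 10 °C in 50 mM buffer (pH 4–10) with 100 mM NaCl, 1 mM EDTA and 5 mM β-mercaptoethanol. Inline triple-angle SLS, 90° DLS and refractive-index concentration detection. Mw, Mn and Rg from Zimm treatment; Rh from autocorrelation fit. Errors one SD, ≥3 independent runs.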
# [2] = type: physicochemical; conditions: 50μM BclXL, 1°C/min
# Far-UV CD of BclXL = type: physicochemical; conditions: 5μM BclXL, 25°C
# In short: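 Far-UV spectra of 5 μM full-length human BclXL in 50 mM acetate (pH 4), phosphate (pH 6), Tris (pH 8) or CAPS (pH 10). 25 °C; 2-mm quartz cuvette; 190–250 nm; 2-nm slit; 10 nm/min scan. Buffer reference spectra subtracted. At least three repeats.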
# [3] = ANS fluorescence in the presence of BclXL; type: binding; conditions: for ANS fluorescence enhancement: 5μM BclXL, excess ANS, excitation 375nm, 25 °C
# In short: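 Full-length human BclXL (residues 1–233, N-His, E. coli-expressed, Ni-NTA purified) at 5 μM with excess ANS in 50 mM acetate pH 4, phosphate pH 6, Tris pH 8 or CAPS pH 10. 25 °C; excitation 375 nm; emission 400–600 nm; 2.5-nm bandwidths. ANS-alone background subtracted. Enhancement = (Φ−Φo)/Φo × 100%, where Φ is the integrated spectral area. At least three repeats.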
# [4] = Acrylamide quenching of BclXL intrinsic fluorescence; type: physicochemical; conditions: 5μM BclXL, excess acrylamide, 25 °C
# In short: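 Intrinsic fluorescence quenching: 5 μM His-tagged full-length human BclXL with excess acrylamide in 50 mM acetate (pH 4), phosphate (pH 6), Tris (pH 8) or CAPS (pH 10). 25 °C, 10-mm cuvette; excitation 290 nm; emission 300–500 nm; 2.5-nm bandwidths. […] Q = (Φo−Φ)/Φo × 100% from integrated spectral areas. At least three repeats.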
# Near-UV CD of BclXL = type: physicochemical; conditions: 30μM BclXL, 25°C
# In short: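 Near-UV spectra recorded on 30 μM His-tagged full-length human BclXL in 50 mM acetate pH 4, phosphate pH 6, Tris pH 8 or CAPS pH 10. 25 °C; 10-mm quartz cuvette; 260–340 nm; 2-nm slit; 10 nm/min. Spectra normalized against buffer references. At least three repeats.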
# [5] = Dimer, pH 6, ± SD, n at least 3
# [6] = Dimer, pH 8, ± SD, n at least 3
# [7] = Dimer, pH 10, ± SD, n at least 3
# [8] = Megamer, pH 4, ± SD, n at least 3
# [9] = Monomer, pH 6, ± SD, n at least 3
# [10] = Monomer, pH 8, ± SD, n at least 3
# [11] = Multimer, pH 6, ± SD, n at least 3
# [12] = Multimer, pH 8, ± SD, n at least 3
# [13] = Multimer, pH 10, ± SD, n at least 3
# [14] = Polymer, pH 6, ± SD, n at least 3
# [15] = Polymer, pH 8, ± SD, n at least 3
# [16] = Polymer, pH 10, ± SD, n at least 3
substance,measurement,setting,value
"full-length BclXL: Full-length human BclXL (residues 1-233), N-terminal His-tag, expressed in Escherichia coli",TΔS,"ITC: binding; pH 4, acetate, 25 °C, TΔS=ΔH-ΔG, ± SD, n at least 3",-53.73 ± 4.1 kcal/mol
same,ΔH,"ITC: binding; pH 4, acetate, 25 °C, ± SD, n at least 3",-63.00 ± 4.2 kcal/mol
same,ΔG,"ITC: binding; pH 4, acetate, 25 °C, ΔG=RTlnKd, ± SD, n at least 3",-9.26 ± 0.1 kcal/mol
same,"binding to TOCL/DHPC bicelles, in words",ITC: binding; pH 4-10,only under acidic conditions
same,Mw (weighted-average molar mass),"[1]; Dimer, pH 6, phosphate, 50μM loaded, ± SD, n at least 3",61 ± 3 kD
same,P (population of species),"[1]; Dimer, pH 6",11%
same,Mn (number-average molar mass),[1]; [5],59 ± 2 kD
same,Mw/Mn,[1]; [5],1.02 ± 0.01
same,Rh (weighted-average hydrodynamic radius),[1]; [5],49 ± 4 Å
same,Mw (weighted-average molar mass),"[1]; Dimer, pH 8, Tris, 50μM loaded, ± SD, n at least 3",62 ± 4 kD
same,P (population of species),"[1]; Dimer, pH 8",5%
same,Mn (number-average molar mass),[1]; [6],61 ± 2 kD
same,Mw/Mn,[1]; [6],1.01 ± 0.01
same,Rh (weighted-average hydrodynamic radius),[1]; [6],48 ± 2 Å
same,Mw (weighted-average molar mass),"[1]; Dimer, pH 10, CAPS, 50μM loaded, ± SD, n at least 3",61 ± 3 kD
same,P (population of species),"[1]; Dimer, pH 10",5%
same,Mn (number-average molar mass),[1]; [7],60 ± 3 kD
same,Mw/Mn,[1]; [7],1.02 ± 0.01
same,Rh (weighted-average hydrodynamic radius),[1]; [7],49 ± 3 Å
same,Mw (weighted-average molar mass),"[1]; Megamer, pH 4, acetate, 50μM loaded, ± SD, n at least 3",33805 ± 2821 kD
same,Mn (number-average molar mass),"[1]; Megamer, pH 4, 50μM loaded, 10°C, ± SD, n at least 3",33085 ± 2623 kD
same,P (population of species),"[1]; Megamer, pH 4",100%
same,Mw/Mn,[1]; [8],1.02 ± 0.01
same,Rg (weighted-average radius of gyration),[1]; [8],783 ± 86 Å
same,Rg/Rh,[1]; [8],2.40 ± 0.16
same,Rh (weighted-average hydrodynamic radius),[1]; [8],324 ± 23 Å
same,Mw (weighted-average molar mass),"[1]; Monomer, pH 6, phosphate, 50μM loaded, ± SD, n at least 3",32 ± 2 kD
same,P (population of species),"[1]; Monomer, pH 6",31%
same,Mn (number-average molar mass),[1]; [9],31 ± 2 kD
same,Mw/Mn,[1]; [9],1.01 ± 0.01
same,Rh (weighted-average hydrodynamic radius),[1]; [9],26 ± 1 Å
same,Mw (weighted-average molar mass),"[1]; Monomer, pH 8, Tris, 50μM loaded, ± SD, n at least 3",31 ± 1 kD
same,P (population of species),"[1]; Monomer, pH 8",7%
same,Mn (number-average molar mass),[1]; [10],30 ± 2 kD
same,Mw/Mn,[1]; [10],1.00 ± 0.00
same,Rh (weighted-average hydrodynamic radius),[1]; [10],34 ± 2 Å
same,Mw (weighted-average molar mass),"[1]; Monomer, pH 10, CAPS, 50μM loaded, ± SD, n at least 3",31 ± 2 kD
same,P (population of species),"[1]; Monomer, pH 10",9%
same,Mw (weighted-average molar mass),"[1]; Multimer, pH 6, phosphate, 50μM loaded, ± SD, n at least 3",595 ± 45 kD
same,P (population of species),"[1]; Multimer, pH 6",37%
same,Mn (number-average molar mass),[1]; [11],577 ± 39 kD
same,Mw/Mn,[1]; [11],1.03 ± 0.02
same,Rg (weighted-average radius of gyration),[1]; [11],141 ± 5 Å
same,Rg/Rh,[1]; [11],1.47 ± 0.02
same,Rh (weighted-average hydrodynamic radius),[1]; [11],95 ± 3 Å
same,Mw (weighted-average molar mass),"[1]; Multimer, pH 8, Tris, 50μM loaded, ± SD, n at least 3",364 ± 32 kD
same,P (population of species),"[1]; Multimer, pH 8",51%
same,Mn (number-average molar mass),[1]; [12],325 ± 33 kD
same,Mw/Mn,[1]; [12],1.11 ± 0.01
same,Rg (weighted-average radius of gyration),[1]; [12],98 ± 4 Å
same,Rg/Rh,[1]; [12],1.08 ± 0.02
same,Rh (weighted-average hydrodynamic radius),[1]; [12],90 ± 2 Å
same,Mw (weighted-average molar mass),"[1]; Multimer, pH 10, CAPS, 50μM loaded, ± SD, n at least 3",461 ± 21 kD
same,P (population of species),"[1]; Multimer, pH 10",50%
same,Mn (number-average molar mass),[1]; [13],448 ± 23 kD
same,Mw/Mn,[1]; [13],1.03 ± 0.01
same,Rg (weighted-average radius of gyration),[1]; [13],131 ± 5 Å
same,Rg/Rh,[1]; [13],1.21 ± 0.01
same,Rh (weighted-average hydrodynamic radius),[1]; [13],108 ± 4 Å
same,Mw (weighted-average molar mass),"[1]; Polymer, pH 6, phosphate, 50μM loaded, ± SD, n at least 3",3521 ± 292 kD
same,P (population of species),"[1]; Polymer, pH 6",21%
same,Mn (number-average molar mass),[1]; [14],3101 ± 201 kD
same,Mw/Mn,[1]; [14],1.13 ± 0.03
same,Rg (weighted-average radius of gyration),[1]; [14],230 ± 12 Å
same,Rg/Rh,[1]; [14],1.22 ± 0.02
same,Rh (weighted-average hydrodynamic radius),[1]; [14],187 ± 9 Å
same,Mw (weighted-average molar mass),"[1]; Polymer, pH 8, Tris, 50μM loaded, ± SD, n at least 3",3729 ± 246 kD
same,P (population of species),"[1]; Polymer, pH 8",37%
same,Mn (number-average molar mass),[1]; [15],3226 ± 236 kD
same,Mw/Mn,[1]; [15],1.15 ± 0.02
same,Rg (weighted-average radius of gyration),[1]; [15],218 ± 12 Å
same,Rg/Rh,[1]; [15],1.15 ± 0.03
same,Rh (weighted-average hydrodynamic radius),[1]; [15],188 ± 11 Å
same,Mw (weighted-average molar mass),"[1]; Polymer, pH 10, CAPS, 50μM loaded, ± SD, n at least 3",3189 ± 229 kD
same,P (population of species),"[1]; Polymer, pH 10",36%
same,Mn (number-average molar mass),[1]; [16],3018 ± 212 kD
same,Mw/Mn,[1]; [16],1.06 ± 0.02
same,Rg (weighted-average radius of gyration),[1]; [16],232 ± 13 Å
same,Rg/Rh,[1]; [16],1.14 ± 0.02
same,Rh (weighted-average hydrodynamic radius),[1]; [16],202 ± 7 Å
same,mass of megamer,[1]; acidic conditions (pH 4),"~ 34,000 kD"
same,monomeric units in megadalton oligomer,[1]; acidic conditions (pH 4),more than 1000 monomeric units
same,Mw/Mn,"[1]; megadalton oligomer, pH 4, text",< 1.05
same,Mw/Mn,[1]; monomeric and dimeric forms,< 1.05
same,Rg/Rh,[1]; multimer and polymer,> 1.05
same,mass of monomer,[1]; pH 6 and higher,~ 31 kD
same,melting temperature (no melting transition up to),"[2]; pH 4, 50mM buffer, 3atm",> 120 °C
same,"melting temperature (Tm), first transition","[2]; pH 6, attributed to dissociation of dimer into monomers",around 55 °C
same,"melting temperature (Tm), second transition","[2]; pH 6, attributed to unfolding of monomers",~70 °C
same,"melting temperature (Tm), first transition","[2]; pH 10, dissociation of dimer into monomers",around 60 °C
same,"melting temperature (Tm), second transition","[2]; pH 10, unfolding of monomers",~90 °C
same,intensity of far-UV spectrum,Far-UV CD of BclXL; pH 4-10,steadily increases with increasing pH
same,"far-UV CD band, first",Far-UV CD of BclXL; all pH conditions,around 208 nm
same,"far-UV CD band, second",Far-UV CD of BclXL; all pH conditions,~222 nm
same,ANS emission maximum upon binding to BclXL,[3]; blue-shifted from 515nm in water,around 475 nm
same,ANS fluorescence enhancement,[3]; pH 4,~15 fold
same,ANS fluorescence enhancement,[3]; pH 6,2 fold
same,ANS fluorescence enhancement,[3]; pH 8,about 5 fold
same,ANS fluorescence enhancement,[3]; pH 10,about 5 fold
same,fluorescence quenching by acrylamide vs pH,[4],optimal quenching occurs at pH 6
same,near-UV CD signal,Near-UV CD of BclXL; acidic pH (pH 4),substantially attenuated
same,near-UV CD signal,Near-UV CD of BclXL; alkaline conditions (pH 8 and 10),also attenuated
same,near-UV CD signal,Near-UV CD of BclXL; pH 6,strong near-UV CD signal
